Measured values gathered from unrelated publications.
Lines come from different studies, so protocols differ.

| Structure (SMILES) | cell line | assay | setting | measurement | value |
| --- | --- | --- | --- | --- | --- |
| Clc1ccc(-c2nc3ccccc3[nH]2)cc1Cl | human Rhabdomyosarcoma cell | cell growth or viability, MTT | 48 h | IC50 | 10.4 µM |
| C/C(=N\O)c1ccc(-c2ccc(F)cc2)c(Cl)c1O | NCI-H1299 | cell growth or viability, MTT | 30 µM, 48 h | viability | 69% |
| CCC[C@@H]1CNC(=O)C(=O)N1C[C@@H]1CCCN1C[C@H](Cc1ccc(O)cc1)N1C[C@@H](Cc2ccc(O)cc2)N(CC(CC)c2ccccc2)C(=O)C1=O (stereo partly shown) | CHO-K1 | cell growth or viability, ATP luminescence | 100 µM | inhibition | 0% |
| Cc1cc(Nc2ccc(C(=O)N/N=C/c3ccnc(Cl)c3)cc2)c2cccc(O)c2n1 | SMMC-7721 | cell growth or viability, MTT | 20 µM | inhibition | 19.8% |
| Clc1ccccc1-c1nc2ccccc2[nH]1 | human Rhabdomyosarcoma cell | cell growth or viability, MTT | 48 h | IC50 | 42.4 µM |
| O=C(/C=C(O)/C=C/c1ccncc1)/C=C/c1c[nH]c2ccccc12 | CHO-K1 | cell growth or viability, SRB | 72 h | IC50 | 66.3 µM |
| c1cncc(-c2nc3ccccc3[nH]2)c1 | human Rhabdomyosarcoma cell | cell growth or viability, MTT | 48 h | IC50 | 87.7 µM |
| COc1cc(/C=C/C(=O)/C=C(O)/C=C/c2ccc[nH]2)ccc1O | CHO-K1 | cell growth or viability, MTT | 72 h | IC50 | 24.1 µM |
| CC(=O)c1c(C)c2cnc(Nc3ccc(N4CCNCC4)cn3)nc2n(C2CCCC2)c1=O | HCC70 | cell growth or viability, resazurin | – | GI50 | > 5 µM |
| Cc1cc(=O)n(C)c2cc(N3C(=O)CC[C@H](NS(=O)(=O)CC(C)C)[C@H]3c3ccc(Cl)cc3)ccc12 | HL-60 | cell growth or viability | 7 days | EC50 | 5.03 µM |
| Cc1cc(Nc2ncc(Cl)c(Nc3ccccc3S(=O)(=O)C(C)C)n2)c(OC(C)C)cc1C1CCNCC1 | NCI-H3122 | cell growth or viability, MTT | 0.0032 µg/mL, 72 h | inhibition | 10.3% |
| Cc1cc(Nc2ccc(C(=O)N/N=C/c3cccc(Oc4ccccc4)c3)cc2)c2cccc(O)c2n1 | SMMC-7721 | cell growth or viability, MTT | 20 µM | inhibition | 37.6% |
| Cc1ccc2nc(-c3ccc4c(c3)OCO4)[nH]c2c1 | human Rhabdomyosarcoma cell | cell growth or viability, MTT | 48 h | IC50 | > 100 µM |
| C/C(=N\O)c1ccc(-c2ccc(O)c(Cl)c2)c(Cl)c1O | NCI-H1299 | cell growth or viability, MTT | 30 µM, 48 h | viability | 80% |
| COc1cc(/C=C/C(=O)/C=C(O)/C=C/c2ccnc3ccccc23)ccc1O | CHO-K1 | cell growth or viability, SRB | 72 h | IC50 | 19.3 µM |
| Cc1cc(Nc2ccc(C(=O)N/N=C/c3cccs3)cc2)c2cccc(O)c2n1 | SMMC-7721 | cell growth or viability, MTT | 20 µM | inhibition | 40.7% |
| C/C(=N\O)c1ccc(-c2ccc(O)c(C)c2)c(Cl)c1O | NCI-H1299 | cell growth or viability, MTT | 30 µM, 48 h | viability | 62% |
| C[C@@H](Oc1cc(-c2cnn(C3CCNCC3)c2)cnc1N)c1c(Cl)ccc(F)c1Cl | NCI-H3122 | cell growth or viability, MTT | 0.008 µg/mL, 72 h | inhibition | 18.1% |
| C=CC(=O)N1CCN(c2nc(=O)n(-c3c(C)ccnc3C(C)C)c3nc(-c4c(O)cccc4F)c(F)cc23)[C@@H](C)C1 | NCI-H1437 | cell growth or viability, ATP luminescence | 5 days | GI50 | > 10 µM |
| CC(=O)Oc1ccc(/C=N/NC(=O)c2ccc(Nc3cc(C)nc4c(O)cccc34)cc2)cc1 | SMMC-7721 | cell growth or viability, MTT | 20 µM | inhibition | 14.1% |
| N[C@@H]1CCCN(c2c(/C=C3\SC(=O)NC3=O)cccc2-c2ccccc2)C1 | U-266 | cell growth or viability, thymidine uptake | – | GI50 | 4.27 µM |
| c1ccc2c(-c3nc4ccccc4[nH]3)c3ccccc3cc2c1 | human Rhabdomyosarcoma cell | cell growth or viability, MTT | 48 h | IC50 | 7.66 µM |

| Structure (SMILES) | cell line | assay | setting | measurement | value |
| --- | --- | --- | --- | --- | --- |
| CC(=O)c1cccc(N=Nc2c(C(=O)O)cc(O)c(O)c2O)c1 | RAW264.7 | IL-6 release, inhibitor, ELISA | 10 µM, LPS-stimulated | inhibition | 43% |
| COc1cc(/C=C/c2cc(/C=C/c3cccnc3)[nH]n2)ccc1O | CHO-K1 | cell growth or viability, MTT | 72 h | IC50 | 13.2 µM |
| Cc1ccc(/C=N/NC(=O)c2ccc(Nc3cc(C)nc4c(O)cccc34)cc2)cc1 | SMMC-7721 | cell growth or viability, MTT | 20 µM | inhibition | 50.8% |
| Cc1ccc(NC(=O)NCc2ccc3c(c2)CN(C2CCC(=O)NC2=O)C3=O)cc1Cl (stereo not shown) | MHHCALL4 | cell growth or viability, ATP luminescence | – | EC50 | 1.9e-06 µM |
| C/C(=N\O)c1ccc(-c2cccc(O)c2)c(Cl)c1O | NCI-H1299 | cell growth or viability, MTT | 30 µM, 48 h | viability | 22% |
| N#CSCCOc1ccccc1Oc1ccccc1 | Vero | cell growth or viability | 72 h | CC50 | > 20 µM |
| COc1cc(Nc2nccc(-c3cnn4nc(OC)ccc34)n2)cc(C(F)(F)F)c1 | NCI-H1437 | cell growth or viability, ATP luminescence | – | IC50 | 0.75 µM |
| Clc1ccc(-c2nc3ccccc3[nH]2)cc1 | human Rhabdomyosarcoma cell | cell growth or viability, MTT | 48 h | IC50 | > 100 µM |
| Cc1cc2c(cc1N1C(=O)c3cccc4c(CCCO)ccc(c34)C1=O)n(C)c(=O)n2C (racemic) | CHL-1 | cell growth or viability, resazurin | – | GI50 | 7.4 µM |
| COc1ccc(-c2ccc(/C(C)=N/O)c(O)c2Cl)cc1 | NCI-H1299 | cell growth or viability, MTT | 30 µM, 48 h | viability | 73% |
| FC(F)(F)[Se]CCOc1cccc(Oc2ccccc2)c1 | Vero | cell growth or viability | 72 h | CC50 | > 20 µM |
| Cc1cc(Nc2ccc(C(=O)N/N=C/c3nc4ccccc4[nH]3)cc2)c2cccc(O)c2n1 | SMMC-7721 | cell growth or viability, MTT | 20 µM | inhibition | 28.3% |
| Cn1nnc2c(C(N)=O)ncn2c1=O | MKN-45 | cell growth or viability | – | EC50 | 491 µM |
| O=C(/C=C(O)/C=C/c1ccc[nH]1)/C=C/c1c[nH]c2ccccc12 | CHO-K1 | cell growth or viability, SRB | 72 h | IC50 | 9.64 µM |
| Cc1cc(Nc2ccc(C(=O)N/N=C/c3ccccc3)cc2)c2cccc(O)c2n1 | SMMC-7721 | cell growth or viability, MTT | 20 µM | inhibition | 28.5% |
| COc1cc(/C=C/C(=O)/C=C(O)/C=C/c2cccnc2)ccc1O | CHO-K1 | cell growth or viability, MTT | 72 h | IC50 | 21.4 µM |
| CN(C)c1ccc(-c2nc3ccccc3[nH]2)cc1 | human Rhabdomyosarcoma cell | cell growth or viability, MTT | 48 h | IC50 | 50.5 µM |
| C=C(F)C(=O)N1CCN(c2nc(OC[C@@H]3CCCN3C)nc3c2CCN(c2cccc4cccc(Cl)c24)C3)C[C@@H]1CC#N | NCI-H1437 | cell growth or viability, ATP luminescence | 5 days | GI50 | 2.22 µM |
| N#C[Se]CC1Cc2ccc(Oc3ccccc3)cc2O1 (racemic) | Vero | cell growth or viability | 72 h | CC50 | > 20 µM |
| Clc1ccc(Cn2c(-c3ccc(Cl)cc3)nc3ccccc32)cc1 | human Rhabdomyosarcoma cell | cell growth or viability, MTT | – | IC50 | 9.67 µM |
| C=CC(=O)N1CCC[C@@H](n2nc(-c3ccc(Oc4ccccc4)cc3)c3c(N)ncnc32)C1 | BCWM1 | cell growth or viability | 48 h | GI50 | 0.57 µM |
